Experimental findings from PubChem BioAssay are described below.

Assay [1] is described as follows: reducers of endogenous Her2 protein level, primary screen, SKBR3 breast tumor cells, AlphaScreen, ATP viability (AID 461;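 active = Her2 level under about 52% in both replicate screens, with viability over 70% of control, limit read from the data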;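 for Her2 level: lower value means less Her2 protein in the cells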;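 for viability: percent of carrier control wells set as 100% viability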). The following applies: 18-24 h, measured here: SKBR3 viability, ATP luminescence, at 10 µM. (In general: Bead proximity is the source of the signal in Alpha formats.)
Assay [2] addresses Receptor tyrosine-protein kinase erbB-2 (Homo sapiens) (UniProt P04626). The description is as above. Particulars: 18-24 h, at 10 µM, stronger effect = lower value.
Assay [3] can be described thus: SK-BR-3 cell growth inhibitors, pilot screen, 24 h, human (AID 572).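 Note: compound exposure lasted between 18 and 24 h rather than exactly 24 h; 100% = carrier-treated control wells.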 The following applies: SK-BR-3 viability, CellTiter-Glo luminescence, at 10 µM, stronger effect = lower value. (In general: In ATP-based viability assays light output follows the ATP content of the culture.)
The nature of assay [4]: HUVEC growth inhibition – cell-based, human, primary screen (AID 575;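 active = viability at or below 30% in both replicate assays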;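 note: 100% = median of untreated cell wells with 0.1% DMSO on each plate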). The following applies: HUVEC proliferation, CellTiter-Glo luminescence, 72 h; at 10 µM; stronger effect = lower value. In short, it runs like this:
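Timing: 72 h treatment at 37 °C; material: HUVEC primary cells; technique: CellTiter-Glo luminescence measuring cellular ATP; controls: vehicle and MePR control wells; measure: percent of median DMSO-control luminescence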

Assay [5] can be described thus: growth inhibitors of H69AR lung tumor, primary screen, human, duplicate replicates (AID 580;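 active = viability at or under a set limit in both replicates, limit being median viability minus 3 SD, cut at about 48% in these data, passing the limit was not always enough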;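 note: 100% = mean luminescence of untreated wells and 0% = no signal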). Particulars: H69AR lung tumor cells viability, ATP luminescence, 72 h; at 10 µM; stronger effect = lower value.
Assay [6] is described as follows: reversal of MRP1-mediated doxorubicin resistance, pilot screen, H69AR cells, doxorubicin co-treatment (AID 601;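 active = viability loss from added drug above about 55%, and viability with drug at most 40%, in both replicates, limit read from the data, passing the limit was not always enough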). Particulars: CellTiter-Glo, 72 h, at 10 µM; for differential viability (reversal): stronger effect = higher value.
The nature of assay [7]: 384-well plate pilot, post-Golgi transport modulator project, inhibition of yeast transport mutant growth (AID 636; in the data active = inhibition above about 31%). The following applies: absorbance 615 nm, about 18 h, stronger effect = higher value.
Assay [8] can be described thus: growth suppression of yeast trafficking mutant, preliminary HTS, modulators of trafficking downstream of Golgi apparatus project, 1536-format plate, OD 615 nm (AID 637; in the data active = inhibition above about 30%). Particulars: yeast transport mutant growth, absorbance 615 nm, 18 h; stronger effect = higher value.
Where [9] appears, read: H69AR cells + 2 uM doxorubicin, measured here: viability with 2 uM doxorubicin, stronger effect = lower value.
[10] abbreviates: H69AR cells, compound alone cytotoxicity.

Calls of active or inactive are those of the source.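 Rule for the calls, unless noted: active = viability at or below 10% of carrier control in both of two separate runs; inconclusive = viability at or below 10% in only one of the two runs; inactive = the rest.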

Sequence of Receptor tyrosine-protein kinase erbB-2 (Homo sapiens) (P04626 whole entry, looked up): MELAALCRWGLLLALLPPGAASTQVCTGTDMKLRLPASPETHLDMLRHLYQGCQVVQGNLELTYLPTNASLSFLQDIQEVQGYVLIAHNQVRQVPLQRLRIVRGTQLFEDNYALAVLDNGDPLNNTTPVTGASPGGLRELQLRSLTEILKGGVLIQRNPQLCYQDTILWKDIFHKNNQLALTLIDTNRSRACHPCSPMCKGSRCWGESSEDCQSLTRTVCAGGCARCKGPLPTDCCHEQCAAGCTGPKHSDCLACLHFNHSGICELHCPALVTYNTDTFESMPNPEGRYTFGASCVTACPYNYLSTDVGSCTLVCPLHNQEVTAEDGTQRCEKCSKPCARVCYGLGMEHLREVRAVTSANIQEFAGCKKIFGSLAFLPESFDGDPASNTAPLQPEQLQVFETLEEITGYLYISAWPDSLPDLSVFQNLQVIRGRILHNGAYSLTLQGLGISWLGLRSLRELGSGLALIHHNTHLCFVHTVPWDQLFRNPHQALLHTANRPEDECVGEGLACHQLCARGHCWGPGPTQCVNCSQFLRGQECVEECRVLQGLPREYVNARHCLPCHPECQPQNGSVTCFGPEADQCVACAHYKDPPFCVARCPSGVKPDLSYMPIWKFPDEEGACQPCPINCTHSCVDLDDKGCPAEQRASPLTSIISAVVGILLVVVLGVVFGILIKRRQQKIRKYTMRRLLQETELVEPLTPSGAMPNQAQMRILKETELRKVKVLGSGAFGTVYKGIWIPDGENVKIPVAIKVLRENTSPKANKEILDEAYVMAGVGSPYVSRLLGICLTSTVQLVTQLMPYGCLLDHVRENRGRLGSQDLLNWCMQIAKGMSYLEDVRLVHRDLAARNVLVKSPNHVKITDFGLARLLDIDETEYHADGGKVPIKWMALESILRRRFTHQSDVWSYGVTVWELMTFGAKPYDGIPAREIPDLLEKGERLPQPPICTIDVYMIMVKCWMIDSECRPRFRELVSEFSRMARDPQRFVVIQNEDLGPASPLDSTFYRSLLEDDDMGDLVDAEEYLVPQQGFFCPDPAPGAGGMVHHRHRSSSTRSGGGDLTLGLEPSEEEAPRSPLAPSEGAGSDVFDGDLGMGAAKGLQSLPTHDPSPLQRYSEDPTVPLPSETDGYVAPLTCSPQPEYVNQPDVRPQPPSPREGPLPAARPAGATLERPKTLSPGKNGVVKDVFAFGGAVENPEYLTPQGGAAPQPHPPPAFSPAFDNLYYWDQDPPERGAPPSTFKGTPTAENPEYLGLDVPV

The viability is a read-out of living cells in per cent, often relative to untreated cells. As usually defined, the inhibition is the drop in the measured response relative to a control, in per cent. As for `COc1ccc(NC(=O)CN2CCCCC2)cc1`, the viability was 108% in assay [1]; 108% (inactive) in assay [3]; 90.2% (inactive) in assay [4]; 88.2% (inactive) in assay [5]; 82.3% in assay [6] (setting [9]); 88.2% in assay [6] (setting [10]). Moreover, in assay [2], the Her2 level was 108% (inactive). For the same compound, the differential viability (reversal) in assay [6] (H69AR cells + 2 uM doxorubicin) was 5.94% (inactive). For the same compound, the inhibition in assay [7] is -5.58% (inactive); in assay [8] it was -10% (inactive).

With `COc1cc(CNc2ccc(N3CCOCC3)c(C(=O)O)c2)ccc1OCC(N)=O`, the viability in assay [1] was 106%; in assay [3], 106% (inactive); in assay [4], 97.4% (inactive); in assay [5], 99.9% (inactive); in assay [6] (setting [9]), 99.1%; in assay [6] (setting [10]), 99.9%. The Her2 level in assay [2] was 102% (inactive). Moreover, in assay [6] (H69AR cells + 2 uM doxorubicin), the differential viability (reversal) was 0.83% (inactive). Further, the inhibition in assay [7] is -4.67% (inactive); in assay [8] it was -2.13% (inactive).

Regarding `CCCC(=O)N(Cc1cc2ccccc2[nH]c1=O)c1ccccc1OC`, the viability in assay [1] is 97%; in assay [3], 97% (inactive); in assay [4] it was 105% (inactive); in assay [5], 105% (inactive); in assay [6] (setting [9]), 99.5%; in assay [6] (setting [10]), 105%. Moreover, the Her2 level in assay [2] was 94.5% (inactive). The differential viability (reversal) in assay [6] (H69AR cells + 2 uM doxorubicin) is 5.2% (inactive). Further, the inhibition in assay [7] is -0.26% (inactive); in assay [8], 12.3% (inactive).

As for `COc1cccc(CN(C)CC(=O)NC(=O)NCc2ccco2)c1`, the viability is 106% in assay [1]; 106% (inactive) in assay [3]; 92.7% (inactive) in assay [4]; 84.7% (inactive) in assay [5]; 79.4% in assay [6] (setting [9]); 84.7% in assay [6] (setting [10]). The Her2 level in assay [2] is 100% (inactive). Also, the differential viability (reversal) in assay [6] (H69AR cells + 2 uM doxorubicin) was 5.36% (inactive). Besides, the values for the inhibition in assay [7] and in assay [8] were 0.92% (inactive) and 21.4% (inactive), respectively.

On to `CC(Oc1ccccc1)C(=O)NC1CCN(Cc2ccccc2)CC1` (stereo not given), for which the viability is 93% in assay [1]; 93% (inactive) in assay [3]; 90.7% (inactive) in assay [4]; 93.5% (inactive) in assay [5]; 86.1% in assay [6] (setting [9]); 93.5% in assay [6] (setting [10]). Besides, in assay [2], the Her2 level was 83% (inactive). Moreover, the differential viability (reversal) in assay [6] (H69AR cells + 2 uM doxorubicin) is 7.39% (inactive). Also, the inhibition in assay [7] is -5.6% (inactive); in assay [8] it was 3.65% (inactive).

As for `CC(NC(=O)c1ccco1)C(c1cccs1)N1CCN(c2ccc(F)cc2)CC1` (stereo not given), the viability in assay [1] is 96%; in assay [3] it was 96% (inactive); in assay [4] it was 67.9% (inactive); in assay [5], 86.2% (inactive); in assay [6] (setting [9]) it was 102%; in assay [6] (setting [10]), 86.2%. Besides, the Her2 level in assay [2] was 89% (inactive). The differential viability (reversal) in assay [6] (H69AR cells + 2 uM doxorubicin) is -15.7% (inactive). Also, the inhibition is -4.13% (inactive) in assay [7] and 0.16% (inactive) in assay [8].

In the case of `Cc1ccc2c(c1)NC(=O)C(CC(=O)NCCN(CC(C)C)CC(C)C)O2` (stereo not given), the viability in assay [1] is 88%; in assay [3] it was 88% (inactive); in assay [4] it was 87.3% (inactive); in assay [5], 91.6% (inactive); in assay [6] (setting [9]), 85.8%; in assay [6] (setting [10]), 91.6%. For the same compound, the Her2 level in assay [2] is 93% (inactive). The differential viability (reversal) in assay [6] (H69AR cells + 2 uM doxorubicin) was 5.71% (inactive). Besides, the inhibition in assay [7] was 2.13% (inactive); in assay [8], -3.28% (inactive).

For the compound `CCn1nccc1C(=O)Nc1cc(Cl)ccc1Cl`, the viability is 102% in assay [1]; 102% (inactive) in assay [3]; 89.3% (inactive) in assay [4]; 112% (inactive) in assay [5]; 86.7% in assay [6] (setting [9]); 112% in assay [6] (setting [10]). In assay [2], the Her2 level is 97.5% (inactive). Further, the differential viability (reversal) in assay [6] (H69AR cells + 2 uM doxorubicin) is 24.9% (inactive). The figures for the inhibition in assay [7] and in assay [8] were -5.66% (inactive) and -2% (inactive), respectively.

Turning to `CC(NC(=O)c1ccc(F)cc1)C(c1cccs1)N1CCN(C)CC1` (stereo not given), the viability in assay [1] is 90.5%; in assay [3], 90.5% (inactive); in assay [4], 98% (inactive); in assay [5], 91.9% (inactive); in assay [6] (setting [9]), 91.7%; in assay [6] (setting [10]), 91.9%. Moreover, the Her2 level in assay [2] was 86.5% (inactive). Further, the differential viability (reversal) in assay [6] (H69AR cells + 2 uM doxorubicin) was 0.16% (inactive). Also, the inhibition in assay [7] is -6% (inactive); in assay [8], 3.44% (inactive).

As for `CCn1ncc(Cl)c1C(=O)Nc1ccncc1`, the viability in assay [1] is 114%; in assay [3], 114% (inactive); in assay [4] it was 97.5% (inactive); in assay [5], 98.6% (inactive); in assay [6] (setting [9]), 83.7%; in assay [6] (setting [10]), 98.6%. For the same compound, the Her2 level in assay [2] is 94.5% (inactive). The differential viability (reversal) in assay [6] (H69AR cells + 2 uM doxorubicin) is 14.8% (inactive). Further, the inhibition in assay [7] was -4.4% (inactive); in assay [8], -1.97% (inactive).

For `CC(O)c1n(C)c(Cl)c[n+]1C` (stereo not given), the viability in assay [1] was 114%; in assay [3], 114% (inactive); in assay [4], 109% (inactive); in assay [5], 103% (inactive); in assay [6] (setting [9]), 106%; in assay [6] (setting [10]), 103%. The Her2 level in assay [2] is 95% (inactive). Further, the differential viability (reversal) in assay [6] (H69AR cells + 2 uM doxorubicin) is -3.03% (inactive). Besides, the inhibition in assay [7] is -0.66% (inactive); in assay [8], 6.39% (inactive).

As to `CC1(C)OC(=O)C(=CNc2ccccc2F)C(=O)O1`, the viability in assay [1] is 102%; in assay [3], 102% (inactive); in assay [4], 97.6% (inactive); in assay [5] it was 91.2% (inactive); in assay [6] (setting [9]) it was 92.4%; in assay [6] (setting [10]) it was 91.2%. Besides, in assay [2], the Her2 level was 83.5% (inactive). In assay [6] (H69AR cells + 2 uM doxorubicin), the differential viability (reversal) was -1.11% (inactive). Further, the results for the inhibition in assay [7] and in assay [8] were -2.99% (inactive) and 2.06% (inactive), respectively.

With `CCOC(=O)N1CCN(c2c(N3CCN(c4ccccn4)CC3)c(=O)c2=O)CC1`, the viability is 104% in assay [1]; 104% (inactive) in assay [3]; 95.4% (inactive) in assay [4]; 92.5% (inactive) in assay [5]; 82.6% in assay [6] (setting [9]); 92.5% in assay [6] (setting [10]). The Her2 level in assay [2] was 103% (inactive). Moreover, in assay [6] (H69AR cells + 2 uM doxorubicin), the differential viability (reversal) is 9.85% (inactive). Further, the inhibition was -2.67% (inactive) in assay [7] and -2.79% (inactive) in assay [8].

Consider `CC12CCC(C(=O)N3CCCCC3)(CC1=O)C2(C)C` (stereo not given), for which the viability is 97.5% in assay [1]; 97.5% (inactive) in assay [3]; 96.3% (inactive) in assay [4]; 97.8% (inactive) in assay [5]; 97.2% in assay [6] (setting [9]); 97.8% in assay [6] (setting [10]). Moreover, in assay [2], the Her2 level is 102% (inactive). Further, in assay [6] (H69AR cells + 2 uM doxorubicin), the differential viability (reversal) was 0.59% (inactive). In addition, the inhibition in assay [7] is -3.08% (inactive); in assay [8], -0.83% (inactive).

For the compound `c1ccc2c(c1)sc1nnnn12`, the viability in assay [1] is 94.5%; in assay [3], 94.5% (inactive); in assay [4], 79.9% (inactive); in assay [5] it was 86.6% (inactive); in assay [6] (setting [9]), 100%; in assay [6] (setting [10]), 86.6%. Moreover, the Her2 level in assay [2] was 81% (inactive). In addition, the differential viability (reversal) in assay [6] (H69AR cells + 2 uM doxorubicin) is -13.7% (inactive). Besides, the inhibition was -5.07% (inactive) in assay [7] and 1.97% (inactive) in assay [8].

For `CC(=O)c1ccc(-c2nc3ccccc3n2C)o1`, the viability in assay [1] is 104%; in assay [3], 104% (inactive); in assay [4] it was 96.7% (inactive); in assay [5], 72.7% (inactive); in assay [6] (setting [9]), 69.6%; in assay [6] (setting [10]), 72.7%. Besides, the Her2 level in assay [2] was 81% (inactive). Moreover, the differential viability (reversal) in assay [6] (H69AR cells + 2 uM doxorubicin) was 3.04% (inactive). Besides, the inhibition was -6.8% (inactive) in assay [7] and -1.9% (inactive) in assay [8].
